From ChEMBL document CHEMBL1125226, “Antineoplastic activity of didemnin congeners: nordidemnin and modified chain analogues” (1991)

Assays:
Assay type in all cases: functional, Mus musculus
[1] = system: L1210; experiment: Antitumor activity against L1210 Lymphoid Leukemia from CDF1 female mice as the number of survivors on day 5 at a dose of 1.0 mg/kg/day
Outline: (§1)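 L1210 leukemia, 10⁵ cells ip on day 0 into CDF1 female mice (BALB/c ♀ × DBA/2 ♂). Drug in 2% methanol given ip on days 1, 5 and 9, 10 mice per group. Survivors and body weight recorded on days 1 and 5, with toxicity as survivors on day 5. Deaths followed for 30 days. T/C = treated/control median survival time, significant at ≥125%.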

[2] = system: P388; experiment: Average weight change of animals between day 1 and day 5 after tumor implementation at a dose of 1 mg/kg/day
Outline: (§2)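 P388 leukemia: CDF1 female mice were inoculated ip with 10⁶ cells on day 0. Treatment in 2% methanol was given ip on days 1, 5 and 9, with 10 mice per group and a larger control group. Body weight was recorded on days 1 and 5 post-implant, and the average change was reported.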

[3] = system: P388; experiment: Antitumor activity (T/C) was evaluated from the median survival time of treated mice (T) over that of control mice (C) at a dose of 0.25 mg/kg/day
Outline: (§3)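 CDF1 female mice (BALB/c ♀ × DBA/2 ♂) given 10⁶ P388 cells ip on day 0. Drug in 2% methanol given ip on days 1, 5 and 9, 10 mice per group and more controls. Toxicity is survivors on day 5, with weight change between days 1 and 5. Mortality followed 30 days. T/C% is treated over control median survival (NCI method), significant at ≥125%.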

[4] = system: P388; experiment: Antitumor activity (T/C) was evaluated from the median survival time of treated mice (T) over that of control mice (C) at a dose of 0.12 mg/kg/day; outline: as §3
[5] = system: P388; experiment: Antitumor activity against P388 Leukemia from CDF1 female mice evaluated as the number of survivors on day 5 at a dose of 0.03 mg/kg/day
Outline: (§4)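 CDF1 female mice (BALB/c × DBA/2) inoculated ip with 10⁶ P388 cells on day 0. Drug given ip in 2% methanol on days 1, 5 and 9. Ten mice per dose group, with a larger control group. Body weight and survival were recorded on days 1 and 5, with toxicity taken as survivors on day 5. Mortality was followed for 30 days to give median survival time.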

[6] = system: P388; experiment: Average weight change of animals between day 1 and day 5 after tumor implementation at a dose of 0.75 mg/kg/day; outline: as §2
[7] = system: P388; experiment: Average weight change of animals between day 1 and day 5 after tumor implementation at a dose of 0.03 mg/kg/day; outline: as §2
[8] = system: B16; experiment: Antitumor activity against B16 melanoma from B6 D2 F1 female mice(T/C) was evaluated from the median survival time of treated mice (T) over that of control mice (C) at a dose of 0.03 mg/kg/day
Outline: (§5)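 B6D2F1 female mice (C57BL/6 ♀ × DBA/2 ♂) implanted ip on day 0 with 0.5 mL of B16 tumor suspension (1 g homogenized in 9 mL 0.9% saline). Dosing ip on days 1, 5 and 9. Day-5 survivors give toxicity. Median survival of treated vs control mice gives T/C%, with ≥125% significant.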

[9] = system: B16; experiment: Antitumor activity against B16 melanoma from B6 D2 F1 female mice evaluated as the number of survivors on day 5 at a dose of 0.25 mg/kg/day (repeated ip injections, day 1-9); conditions: route intraperitoneal
Outline: (§6)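 B16 melanoma homogenate (1 g tumor in 9 mL 0.9% saline), 0.5 mL implanted ip on day 0 in B6D2F1 female mice (C57BL/6 ♀ × DBA/2 ♂). Treatment ip once daily from day 1 to day 9. Toxicity scored as survivors on day 5. Median survival recorded and T/C computed as treated/control median survival, ≥125% significant.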

[10] = system: B16; experiment: Antitumor activity against B16 melanoma from B6 D2 F1 female mice evaluated as the number of survivors on day 5 at a dose of 0.50 mg/kg/day; outline: as §5
[11] = system: B16; experiment: Antitumor activity against B16 melanoma from B6 D2 F1 female mice evaluated as the number of survivors on day 5 at a dose of 0.03 mg/kg/day; outline: as §5
[12] = system: B16; experiment: Antitumor activity against B16 melanoma from B6 D2 F1 female mice evaluated as the number of survivors on day 5 at a dose of 0.50 mg/kg/day (repeated ip injections, day 1-9); conditions: route intraperitoneal; outline: as §6
[13] = system: P388; experiment: Antitumor activity against P388 Leukemia from CDF1 female mice evaluated as Median survival time of treated mice at a dose of 0.50 mg/kg/day; outline: as §4
[14] = system: B16; experiment: Antitumor activity against B16 melanoma from B6 D2 F1 female mice(T/C) as median survival time of treated mice (T) over that of control mice (C) at a dose of 0.06 mg/kg/day (repeated ip injections, day 1-9); conditions: route intraperitoneal; outline: as §6
[15] = system: B16; experiment: Antitumor activity against B16 melanoma from B6 D2 F1 female mice evaluated as Median survival time of treated mice at a dose of 0.06 mg/kg/day; outline: as §5
[16] = system: L1210; experiment: Antitumor activity against L1210 Lymphoid Leukemia from CDF1 female mice as Median survival time of treated mice at a dose of 0.50 mg/kg/day; outline: as §1
[17] = system: B16; experiment: Antitumor activity against B16 melanoma from B6 D2 F1 female mice evaluated as Median survival time of treated mice at a dose of 0.06 mg/kg/day (repeated ip injections, day 1-9); conditions: route intraperitoneal; outline: as §6
[18] = system: L1210; experiment: Antitumor activity against L1210 Lymphoid Leukemia from CDF1 female mice (T/C) as median survival time of treated mice (T) over that of control mice (C) at a dose of 1.0 mg/kg/day; outline: as §1
[19] = system: P388; experiment: Antitumor activity was evaluated from the median survival time of treated mice (T) over that of control mice (C) at a dose of 1 mg/kg/day
[20] = system: B16; experiment: Antitumor activity against B16 melanoma from B6 D2 F1 female mice as average weight change of animals between day 1 and day 5 after tumor implementation at a dose of 0.03 mg/kg/day (repeated ip injections, day 1-9); conditions: route intraperitoneal
Outline: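 B6D2F1 female mice (C57BL/6 × DBA/2) were implanted ip on day 0 with 0.5 mL of B16 suspension (1 g tumor homogenized in 9 mL 0.9% saline). Ip treatment was given once daily, day 1 to day 9. Body weight was recorded on days 1 and 5 after implantation, and the mean change per group was reported.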

[21] = system: L1210; experiment: Antitumor activity against L1210 Lymphoid Leukemia from CDF1 female mice evaluated as the number of survivors on day 5 at a dose of 0.25 mg/kg/day; outline: as §1
[22] = system: P388; experiment: Median survival time of treated mice at a dose of 1 mg/kg/day
[23] = system: P388; experiment: Antitumor activity (T/C) was evaluated from the median survival time of treated mice (T) over that of control mice (C) at a dose of 0.06 mg/kg/day; outline: as §3
[24] = system: B16; experiment: Antitumor activity against B16 melanoma from B6 D2 F1 female mice as Median survival time of treated mice at a dose of 0.03 mg/kg/day (repeated ip injections, day 1-9); conditions: route intraperitoneal; outline: as §6
[25] = system: B16; experiment: Antitumor activity against B16 melanoma from B6 D2 F1 female mice evaluated as Median survival time of treated mice at a dose of 0.25 mg/kg/day; outline: as §5

SMILES: COc1ccc(C[C@H]2C(=O)O[C@H](C)[C@H](NC(=O)[C@@H](CC(C)C)N(C)C(=O)C3CCCN3C(=O)[C@@H](C)O)C(=O)NC(C(C)C)[C@H](O)CC(=O)O[C@@H](C(C)C)C(=O)[C@H](C)C(=O)N[C@@H](CC(C)C)C(=O)N3CCC[C@H]3C(=O)N2C)cc1 (stereo not given in full) [NORDIDEMNIN]
- Toxicity [1]: 1
- Body weight change [2]: -2.3 g
- T/C [3]: 142%
- T/C [4]: 133%
- Toxicity [5]: 1
- Body weight change [6]: -1.7 g
- Body weight change [7]: 0 g
- T/C [8]: 101%
- Toxicity [9]: 1
- Toxicity [10]: 1
- Toxicity [11]: 1
- Toxicity [12]: 1
- median survival time, days [13]: 17.9
- T/C [14]: 146%
- median survival time, days [15]: 22
- median survival time, days [16]: 10.7
- median survival time, days [17]: 27.8
- T/C [18]: 123%
- T/C [19]: 180%
- Body weight change [20]: -0.1 g
- Toxicity [21]: 1
- median survival time, days [22]: 19.9
- T/C [23]: 123%
- median survival time, days [24]: 26.5
- median survival time, days [25]: 27
